UCH37 inh: human UCH37 deubiquitinating enzyme inhibition. Q9Y5K5. purified proteasome/UCH37, Ub-AMC cleavage fluorescence. inhibition, % (concentration not given with the values). 0.33% of 330,000 active. AID 588478;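 active = mean inhibition over replicate wells above about 20%, limit read from the data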;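 note: 0% = compound-free wells with enzyme and 100% = wells lacking proteasome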
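System: Proteasome-associated human UCH37 deubiquitinase; Input: 0.15 nM proteasome in added enzyme buffer; Also added: Ub-AMC substrate from 1 µM stock; Incubation: 30 min compound-proteasome preincubation then 25 min substrate reaction, room temperature; Detection: fluorescence, ex 355 nm, em 460 nm; Read-out: % inhibition of Ub-AMC cleavage fluorescence; Benchmarks: no-proteasome and no-compound wells.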
PP5 inh: blocks human protein phosphatase 5 activity; purified PP5c, OMFP substrate fluorescence; inhibition, % at 6.7 µM; 0.18% of 320,000 active; AID 1987; P53041;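 active = inhibition above the campaign's mean inhibition across all tested compounds plus 3 SD, cut at about 9.5% in these data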;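 note: 0% = DMSO only and 100% = 100 µM cantharidin control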
Apaf-1 inh: human Apaf-1 inhibition; O14727; reconstituted apoptosome caspase-3 activity, DEVD-Rh110 fluorescence; inhibition, % at 20 µM; 0.71% of 330,000 active; active = inhibition of at least 40% at 20 µM;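 note: plate controls were DMSO wells for no effect and DEVD-CHO caspase inhibitor wells for full effect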
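Assay system: Apoptosome proteins | Medium: pH 7.5 Hepes buffer with CHAPS, BSA, DTT | Also added: Cytochrome c and DEVD-Rh110 substrate | Times: 30 min plus 50 min, RT | Detection: Rhodamine 110 fluorescence at Ex 480/Em 540 nm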
GSTO1 inh: counter-screen for RBBP9 inhibitors: inhibitors of human GSTO1 | inhibition, % at 5.96 µM | 1.1% of 300,000 active | P78417 | AID 1974 | recombinant GSTO1, activity-based probe fluorescence polarization;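 active = inhibition above the campaign mean inhibition plus 3 SD, cut at about 35% in these data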;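 note: 0% = GSTO1-1 with DMSO and 100% = wells lacking GSTO1-1 enzyme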
CTSL1 counter: cathepsin L1 inhibition, PFM18AAP counter-screen | recombinant F. hepatica cathepsin L1, Z-Leu-Arg-MCA fluorescence | inhibition, % at 5.96 µM | 0.49% of 300,000 active;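 active = inhibition above the mean of all tested compounds plus 3 SD, set per screening campaign, cut at about 17% in these data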;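 note: 0% = plate median of test compound wells and 100% = 1 µM Z-Phe-Ala-diazomethylketone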
PAD4 inh: inhibitors of human PAD4; Q9UM07; recombinant PAD4, RCA probe fluorescence polarization; inhibition, % at 6.36 µM; 0.41% of 330,000 active; AID 485272;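 active = percent inhibition above a cutoff equal to the mean of all tested compounds plus 3 SD, cut at about 15% in these data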;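 note: 0% = PAD4 with RCA probe and DMSO and 100% = probe without PAD4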
An asterisk follows results filed as active; i = inactive; x = not tested or not shown. Shown are actives, neighbours in structure and some others; about 2% of the full set was active somewhere.

SMILES	UCH37 inh	PP5 inh	Apaf-1 inh	GSTO1 inh	CTSL1 counter	PAD4 inh
C/C(=C\C=C\c1ccccc1)C(=O)c1c(C)cc(C)[nH]c1=O	1.3	-0.4	7.1	-0.3	22.2*	-0.2
O=C1C(=O)N(CCS(=O)(=O)c2ccccc2)c2ccc(F)cc21	3.9	1.4	11.0	35.9*	5.0	-6.1
CC(=NNC(=O)CCc1ccccc1)c1ccc2c(c1)OCO2	-0.1	x	x	x	x	x
Oc1ccc(NCc2cccc(OCc3ccc(F)cc3)c2)cc1	-2.8	6.0	15.5	76.8*	-3.8	-1.9
O=C(O)c1cc(O)c2c(c1)C(=O)c1cccc(O)c1C2=O	x	-0.7	-1.0	49.9*	0.3	-3.0
O=C(NN=Cc1ccc(O)c([N+](=O)[O-])c1)c1ccncc1	20.4*	x	x	x	x	x
COCCN(Cc1ccccc1)C(=O)C1CCN(S(=O)(=O)c2ccc(OC)c(OC)c2)CC1	1.2	-2.1	-4.9	-6.6	-0.6	-0.5
COc1ccc2c(c1O)C(=O)c1ccccc1C2=O	x	0.8	-5.8	0.4	-1.7	10.6
COc1ccc(C(CCN2CCCC(C)C2)c2c(OC)cc(OC)c3c(C)cc(=O)oc23)cc1 (configuration not stated)	-2.3	1.3	19.8	-1.3	-0.4	-4.7
Nc1ccc(S(=O)(=O)NC2=NCCCCC2)cc1	-1.4	0.9	-8.3	3.6	4.5	-0.4
ON=Cc1ccnc(SCc2ccccc2)n1	3.1	x	x	x	x	x
O=C(O)CN1C(=O)/C(=C\c2cn(CC(=O)N3CCOCC3)c3ccccc23)SC1=S	24.4*	2.7	10.7	1.8	8.1	-3.7
COc1ccc(-c2csc(NC(=O)c3ccccc3NS(=O)(=O)c3ccc(F)c(F)c3)n2)cc1	-6.2	11.7*	20.2	-47.5	0.9	-8.4
OCCCNc1ncnc2sc3c(c12)CCN(Cc1ccccc1)C3	-233.9	1.8	2.2	4.9	32.0*	-5.7
O=C(O)CCN1C(=O)/C(=C\c2ccc(-c3nc4ccccc4s3)o2)SC1=S	91.7*	1.6	-7.6	6.7	0.2	-0.7
O=C(NN=Cc1cccnc1)c1cccc(NC(=O)c2cccc(Br)c2)c1	4.1	x	x	x	x	x
CCCc1c(C(=O)N/N=C/c2ccc(OCc3ccccc3)c(OC)c2)nnn1-c1nonc1N	x	2.3	11.7	3.7	16.9*	3.8
Cc1nn(C(=O)CN2C(=O)c3ccccc3C2=O)c(C)c1Br	27.9*	1.2	-0.5	-13.3	6.2	-2.1
Cc1ccc(N(Cc2ccccc2)C(=O)c2cccc(S(=O)(=O)N3CC(C)OC(C)C3)c2)cc1 (configuration not stated)	1.6	0.2	29.9	6.9	1.6	0.2
O=C1OC(=O)C2C1[C@@H]1CC[C@H]2O1 (some centres not stated)	1.2	76.9*	-8.9	5.3	-0.6	-5.3
CN(Cc1ccccc1)C(=O)c1[nH]cnc1C(=O)N[C@@H](Cc1ccccc1)C(=O)OC(C)(C)C	35.3*	1.6	17.6	-1.1	-4.2	-2.3
OCCN1CCN(CC#CCn2c3ccccc3c3ccccc32)CC1	22.7*	1.1	-11.2	5.7	-4.3	0.0
Cc1ccc(-c2noc(CSc3nnc(-c4ccncc4)n3-c3ccc(C)cc3)n2)cc1	4.3	1.6	4.1	8.7	1.8	-1.1
CC(C)C[C@H](NC(=O)c1[nH]cnc1C(=O)N[C@@H](C)c1ccccc1)C(=O)OCc1ccccc1	-0.1	12.4*	31.7	-5.5	9.5	-2.1
O=[N+]([O-])c1cc(C=NNc2nc(N3CCCCC3)nc(N3CCCCC3)n2)ccc1O	10.2	x	x	x	x	x
SMILES	UCH37 inh	PP5 inh	Apaf-1 inh	GSTO1 inh	CTSL1 counter	PAD4 inh
Cc1ccc(-n2c(N)c(C(=O)Nc3c(C)n(C)n(-c4ccccc4)c3=O)c3nc4ccccc4nc32)cc1C	x	0.8	42.4*	-7.0	4.6	-8.2
CC(=O)c1ccc(NC(=S)Nc2cccc3ccccc23)cc1	2.5	3.6	44.6*	20.0	0.6	3.5
O=C(c1ccco1)N1CCN(C(c2ccccc2Cl)c2nnnn2CC2CCCO2)CC1 (configuration not stated)	0.2	1.5	-2.9	8.9	19.4*	-1.1
N#CC1=C(N)OC2=C(C(=O)CC(c3ccco3)C2)C1c1ccc(OCc2c(F)cccc2Cl)cc1 (configuration not stated)	32.1*	1.9	13.3	8.0	0.4	-6.5
COc1ccc(C2/C(=C(/O)c3cnn(-c4ccccc4)c3C)C(=O)C(=O)N2CCN(C)C)cc1OC (configuration not stated)	15.1	x	x	x	x	x
Clc1cnc(NN=Cc2ccco2)c(Cl)c1	9.0	x	x	x	x	x
O=C(NN=C/C=C/c1ccco1)c1cnccn1	24.6*	x	x	x	x	x
COc1cccc(COc2nc3c(c(=O)n(C)c(=O)n3C)n2C)c1	4.2	-1.2	0.5	35.6*	0.9	0.9
COc1ccccc1NC1=C(NC(C)=O)C(=O)c2ccccc2C1=O	13.1	x	x	x	x	x
Cc1ccc2nc(NCCNC(=O)c3ccccc3)c(C#N)cc2c1	-104.7	3.0	-4.7	7.7	38.5*	-6.2
CC(=N/N=C1/NC(=O)CC(C(=O)O)S1)c1cccs1 (configuration not stated)	12.1	x	x	x	x	x
Cc1ccc(NC(=S)Nc2cccc3ccccc23)cc1F	3.4	1.0	88.9*	-1.9	-2.1	-3.3
Cc1ccnn1CC(=O)NN=Cc1ccco1	1.2	x	x	x	x	x
O=C(CSCCc1ccccn1)Nc1cccnc1	23.1*	-8.6	8.4	11.3	8.9	3.8
C=CCN(C(=O)c1csnn1)C(C(=O)NCc1ccc(F)cc1)c1ccccc1 (configuration not stated)	2.2	3.1	-1.5	-2.3	-1.6	-3.9
CCc1cc(Cn2nc(-c3ccccc3C)cc2C(=O)O)on1	1.9	1.1	-6.3	x	x	3.6
CN(C(=O)c1cc2c(=O)n3ccccc3nc2n1C)C1CCCCC1	i	-1.9	14.4	2.6	18.0*	-0.7
CN(C(=O)CSc1ncnc2scc(-c3ccccc3)c12)C1CCS(=O)(=O)C1 (configuration not stated)	-1.0	-3.0	4.9	5.7	17.4*	1.1
Nc1ccc2c(c1)-c1ccccc1S(=O)(=O)N2	3.1	0.3	25.6	36.8*	6.6	5.5
Cc1cc(NN=Cc2ccccc2F)c2ccccc2n1	-18.9	x	x	x	x	x
Cc1ccc2c(c1)-c1c(cnn1CC(=O)N(CCC#N)c1ccccc1)CO2	1.6	0.1	0.4	0.1	47.0*	3.1
CCc1ccc2nc(N(CCCN(C)C)C(=O)c3ccc(S(=O)(=O)N(C)C4CCCCC4)cc3)sc2c1	0.7	-2.2	53.6*	25.7	5.1	-3.3
[N-]=[N+]=CC(=O)C(Cc1ccccc1)N1C(=O)c2ccccc2C1=O (configuration not stated)	3.7	2.3	2.0	18.0	25.7*	-2.7
COc1cc(/C=C2/C(=O)N(c3ccc(Br)cc3)N=C2C)cc([N+](=O)[O-])c1O	x	-1.1	30.2	4.2	-4.4	-6.5
CC(C)CC(C(=O)OCC(=O)Nc1cccc(Cl)c1)N1C(=O)C2CC=CCC2C1=O (configuration not stated)	1.8	4.3	30.3	5.6	21.7*	-7.7
Cc1ccc(SCC(O)=C(C#N)c2nc3ccccc3s2)cc1	0.9	x	x	x	x	x

Compound activity as filed in PubChem.
